Data taken from ChEMBL document CHEMBL5653631, “A Potent and Selective ULK1 Inhibitor Suppresses Autophagy and Sensitizes Cancer Cells to Nutrient Stress” (iScience, 2018).

Key:
[1] = target: Tyrosine-protein kinase Yes (Homo sapiens) (UniProt P07947); experiment: Inhibition of human recombinant YES at 500 nM related to control ULK1
[2] = target: T1, Serine/threonine-protein kinase A-Raf (Homo sapiens) (UniProt P10398); experiment: Inhibition of human recombinant ARAF at 500 nM related to control ULK1
T1 sequence (whole entry): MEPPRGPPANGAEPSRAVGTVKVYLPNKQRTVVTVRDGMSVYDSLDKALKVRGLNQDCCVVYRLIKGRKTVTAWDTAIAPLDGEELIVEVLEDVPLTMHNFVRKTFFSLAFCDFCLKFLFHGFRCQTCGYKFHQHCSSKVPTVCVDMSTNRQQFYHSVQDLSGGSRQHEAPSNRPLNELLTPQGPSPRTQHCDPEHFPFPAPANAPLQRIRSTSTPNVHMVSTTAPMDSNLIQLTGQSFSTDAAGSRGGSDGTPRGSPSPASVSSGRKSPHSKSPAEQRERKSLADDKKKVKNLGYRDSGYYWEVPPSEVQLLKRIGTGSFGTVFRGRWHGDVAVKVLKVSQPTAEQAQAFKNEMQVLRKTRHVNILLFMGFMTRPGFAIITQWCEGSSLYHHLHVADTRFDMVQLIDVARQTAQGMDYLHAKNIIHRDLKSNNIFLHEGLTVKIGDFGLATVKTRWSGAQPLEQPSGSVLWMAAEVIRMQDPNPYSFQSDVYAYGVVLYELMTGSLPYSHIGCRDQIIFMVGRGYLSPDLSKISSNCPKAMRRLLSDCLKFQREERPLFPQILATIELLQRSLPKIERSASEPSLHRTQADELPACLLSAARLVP
In short: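 Panel of 327 recombinant human kinases, each assayed in vitro by radiometric activity assay in duplicate at a single inhibitor concentration per compound, chosen with reference to its ULK1 inhibition. Activity remaining was expressed as percent of vehicle control, and percent inhibition was calculated as 100 minus percent activity remaining.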

[3] = target: Cyclin-dependent kinase 5 (Homo sapiens) (UniProt Q00535); experiment: Inhibition of human recombinant CDK5 at 500 nM in presence of ATP by radiometric assay relative to control
Cyclin-dependent kinase 5 (Homo sapiens), sequence (Q00535 whole entry, looked up): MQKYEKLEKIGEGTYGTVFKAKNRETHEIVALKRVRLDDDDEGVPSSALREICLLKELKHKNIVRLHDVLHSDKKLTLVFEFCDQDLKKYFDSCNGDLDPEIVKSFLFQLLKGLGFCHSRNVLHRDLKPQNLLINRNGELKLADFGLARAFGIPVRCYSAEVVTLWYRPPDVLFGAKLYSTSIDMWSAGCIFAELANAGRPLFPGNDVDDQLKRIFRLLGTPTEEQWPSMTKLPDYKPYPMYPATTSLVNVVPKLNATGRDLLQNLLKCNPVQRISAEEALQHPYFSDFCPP

[4] = target: T2, Testis-specific serine/threonine-protein kinase 3 (Homo sapiens) (UniProt Q96PN8); experiment: Inhibition of human recombinant TSSK3 at 15 nM related to control ULK1
T2 sequence (whole entry): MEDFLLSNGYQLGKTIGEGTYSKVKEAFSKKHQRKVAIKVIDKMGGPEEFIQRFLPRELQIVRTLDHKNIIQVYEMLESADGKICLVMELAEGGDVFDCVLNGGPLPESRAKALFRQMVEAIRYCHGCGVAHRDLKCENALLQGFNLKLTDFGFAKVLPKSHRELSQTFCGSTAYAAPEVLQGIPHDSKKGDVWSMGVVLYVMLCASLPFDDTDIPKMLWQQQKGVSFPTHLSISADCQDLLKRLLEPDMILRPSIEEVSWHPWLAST

[5] = target: T3, Testis-specific serine/threonine-protein kinase 1 (Homo sapiens) (UniProt Q9BXA7); experiment: Inhibition of human recombinant TSSK1 at 15 nM in presence of ATP by radiometric assay relative to control
T3 sequence (whole entry): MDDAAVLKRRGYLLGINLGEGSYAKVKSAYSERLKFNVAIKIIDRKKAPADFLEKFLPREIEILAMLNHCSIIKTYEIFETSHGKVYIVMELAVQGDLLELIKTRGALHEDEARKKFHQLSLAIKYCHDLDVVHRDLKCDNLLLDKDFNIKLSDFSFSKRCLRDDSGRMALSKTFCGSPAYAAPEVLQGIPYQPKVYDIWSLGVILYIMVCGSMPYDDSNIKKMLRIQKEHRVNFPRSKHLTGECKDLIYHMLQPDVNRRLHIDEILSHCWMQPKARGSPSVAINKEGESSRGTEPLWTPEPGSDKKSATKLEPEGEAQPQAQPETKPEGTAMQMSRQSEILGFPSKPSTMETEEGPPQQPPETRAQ

[6] = target: Serine/threonine-protein kinase B-raf (Homo sapiens) (UniProt P15056); experiment: Inhibition of human recombinant BRAF at 15 nM in presence of ATP by radiometric assay relative to control
Serine/threonine-protein kinase B-raf (Homo sapiens), sequence (P15056 whole entry): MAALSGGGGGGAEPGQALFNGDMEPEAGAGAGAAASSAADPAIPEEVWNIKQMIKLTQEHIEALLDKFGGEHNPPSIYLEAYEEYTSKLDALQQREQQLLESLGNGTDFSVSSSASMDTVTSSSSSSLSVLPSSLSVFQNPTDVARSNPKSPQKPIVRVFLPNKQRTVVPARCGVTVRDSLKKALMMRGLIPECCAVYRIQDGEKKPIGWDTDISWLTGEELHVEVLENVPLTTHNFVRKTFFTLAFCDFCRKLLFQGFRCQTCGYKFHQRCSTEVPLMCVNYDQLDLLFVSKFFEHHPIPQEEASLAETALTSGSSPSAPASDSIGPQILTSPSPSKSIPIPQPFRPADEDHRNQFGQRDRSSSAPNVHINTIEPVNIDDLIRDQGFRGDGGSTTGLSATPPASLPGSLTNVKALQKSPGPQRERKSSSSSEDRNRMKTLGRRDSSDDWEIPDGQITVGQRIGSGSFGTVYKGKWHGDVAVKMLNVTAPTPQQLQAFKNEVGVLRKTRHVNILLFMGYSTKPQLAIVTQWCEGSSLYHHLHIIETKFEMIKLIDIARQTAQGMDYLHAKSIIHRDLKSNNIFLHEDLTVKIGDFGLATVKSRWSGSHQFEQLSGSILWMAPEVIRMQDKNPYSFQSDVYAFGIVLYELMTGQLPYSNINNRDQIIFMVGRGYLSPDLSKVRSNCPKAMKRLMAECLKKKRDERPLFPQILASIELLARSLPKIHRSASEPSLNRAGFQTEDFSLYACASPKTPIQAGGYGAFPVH
In short: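 Part of a radiometric in vitro activity panel of 327 recombinant human kinases. Each kinase was tested in duplicate at one inhibitor concentration. Activity remaining was expressed as a percentage of the vehicle control, and percent inhibition was taken as 100 minus that value.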

[7] = target: Cyclin-dependent kinase 4 (Homo sapiens) (UniProt P11802); experiment: Inhibition of human recombinant CDK4 at 15 nM related to control ULK1
Cyclin-dependent kinase 4 (Homo sapiens), sequence (P11802 whole entry): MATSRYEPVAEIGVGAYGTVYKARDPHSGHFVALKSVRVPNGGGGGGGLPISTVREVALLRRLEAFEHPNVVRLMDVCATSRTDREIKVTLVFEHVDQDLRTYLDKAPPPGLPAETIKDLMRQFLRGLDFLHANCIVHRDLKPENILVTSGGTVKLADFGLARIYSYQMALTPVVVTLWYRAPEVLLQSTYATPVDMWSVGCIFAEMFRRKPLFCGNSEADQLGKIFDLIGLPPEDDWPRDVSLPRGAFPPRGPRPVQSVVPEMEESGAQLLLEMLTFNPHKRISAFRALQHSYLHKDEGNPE

[8] = target: Fibroblast growth factor receptor 4 (Homo sapiens) (UniProt P22455); experiment: Inhibition of human recombinant FGFR4 at 15 nM related to control ULK1
Fibroblast growth factor receptor 4 (Homo sapiens), sequence (P22455 22-802 limits assumed): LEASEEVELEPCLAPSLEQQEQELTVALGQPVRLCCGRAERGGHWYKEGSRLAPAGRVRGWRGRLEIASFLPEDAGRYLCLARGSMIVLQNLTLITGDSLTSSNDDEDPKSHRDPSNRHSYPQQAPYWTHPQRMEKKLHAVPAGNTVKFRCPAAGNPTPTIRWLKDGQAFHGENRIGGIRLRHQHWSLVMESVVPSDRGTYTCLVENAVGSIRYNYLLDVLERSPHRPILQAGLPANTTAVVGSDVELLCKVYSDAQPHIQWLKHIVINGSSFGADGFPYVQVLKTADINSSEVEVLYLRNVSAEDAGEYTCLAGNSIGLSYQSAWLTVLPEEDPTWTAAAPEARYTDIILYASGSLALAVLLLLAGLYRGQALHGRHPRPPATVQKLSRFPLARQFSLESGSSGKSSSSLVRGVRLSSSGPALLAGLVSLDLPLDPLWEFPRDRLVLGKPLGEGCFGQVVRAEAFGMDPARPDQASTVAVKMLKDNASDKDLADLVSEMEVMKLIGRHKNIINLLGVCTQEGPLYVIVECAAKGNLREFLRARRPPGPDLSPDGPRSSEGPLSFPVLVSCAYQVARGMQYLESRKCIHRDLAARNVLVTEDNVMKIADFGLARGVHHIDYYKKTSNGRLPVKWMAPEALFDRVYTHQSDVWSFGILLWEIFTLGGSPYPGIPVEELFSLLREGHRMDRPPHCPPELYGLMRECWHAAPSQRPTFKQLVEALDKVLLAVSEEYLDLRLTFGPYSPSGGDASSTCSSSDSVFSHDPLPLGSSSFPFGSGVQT

[9] = target: T4, Myotonin-protein kinase (Homo sapiens) (UniProt Q09013); experiment: Inhibition of human recombinant DMPK1 at 40 nM related to control ULK1
T4 sequence (whole entry): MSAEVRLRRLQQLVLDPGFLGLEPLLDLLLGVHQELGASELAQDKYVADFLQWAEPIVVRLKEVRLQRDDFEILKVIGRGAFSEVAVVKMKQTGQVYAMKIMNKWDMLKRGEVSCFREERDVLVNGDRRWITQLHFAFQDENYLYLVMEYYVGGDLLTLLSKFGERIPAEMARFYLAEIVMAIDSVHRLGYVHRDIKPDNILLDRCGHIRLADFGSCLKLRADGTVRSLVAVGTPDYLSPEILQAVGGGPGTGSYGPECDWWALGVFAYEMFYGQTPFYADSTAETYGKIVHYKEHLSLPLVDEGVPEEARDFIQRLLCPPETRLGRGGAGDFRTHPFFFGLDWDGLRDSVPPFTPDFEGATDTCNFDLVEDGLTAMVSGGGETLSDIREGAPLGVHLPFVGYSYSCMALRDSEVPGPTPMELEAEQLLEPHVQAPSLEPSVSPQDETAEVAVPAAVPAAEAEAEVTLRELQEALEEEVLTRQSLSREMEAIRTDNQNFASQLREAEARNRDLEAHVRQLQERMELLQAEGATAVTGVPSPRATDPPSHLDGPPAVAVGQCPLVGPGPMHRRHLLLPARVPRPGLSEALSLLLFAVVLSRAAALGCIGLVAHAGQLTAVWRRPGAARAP

[10] = target: Mitogen-activated protein kinase kinase kinase kinase 4 (Homo sapiens) (UniProt O95819); experiment: Inhibition of human recombinant HGK at 40 nM in presence of ATP by radiometric assay relative to control
Mitogen-activated protein kinase kinase kinase kinase 4 (Homo sapiens), sequence (O95819 2-1239 limits assumed): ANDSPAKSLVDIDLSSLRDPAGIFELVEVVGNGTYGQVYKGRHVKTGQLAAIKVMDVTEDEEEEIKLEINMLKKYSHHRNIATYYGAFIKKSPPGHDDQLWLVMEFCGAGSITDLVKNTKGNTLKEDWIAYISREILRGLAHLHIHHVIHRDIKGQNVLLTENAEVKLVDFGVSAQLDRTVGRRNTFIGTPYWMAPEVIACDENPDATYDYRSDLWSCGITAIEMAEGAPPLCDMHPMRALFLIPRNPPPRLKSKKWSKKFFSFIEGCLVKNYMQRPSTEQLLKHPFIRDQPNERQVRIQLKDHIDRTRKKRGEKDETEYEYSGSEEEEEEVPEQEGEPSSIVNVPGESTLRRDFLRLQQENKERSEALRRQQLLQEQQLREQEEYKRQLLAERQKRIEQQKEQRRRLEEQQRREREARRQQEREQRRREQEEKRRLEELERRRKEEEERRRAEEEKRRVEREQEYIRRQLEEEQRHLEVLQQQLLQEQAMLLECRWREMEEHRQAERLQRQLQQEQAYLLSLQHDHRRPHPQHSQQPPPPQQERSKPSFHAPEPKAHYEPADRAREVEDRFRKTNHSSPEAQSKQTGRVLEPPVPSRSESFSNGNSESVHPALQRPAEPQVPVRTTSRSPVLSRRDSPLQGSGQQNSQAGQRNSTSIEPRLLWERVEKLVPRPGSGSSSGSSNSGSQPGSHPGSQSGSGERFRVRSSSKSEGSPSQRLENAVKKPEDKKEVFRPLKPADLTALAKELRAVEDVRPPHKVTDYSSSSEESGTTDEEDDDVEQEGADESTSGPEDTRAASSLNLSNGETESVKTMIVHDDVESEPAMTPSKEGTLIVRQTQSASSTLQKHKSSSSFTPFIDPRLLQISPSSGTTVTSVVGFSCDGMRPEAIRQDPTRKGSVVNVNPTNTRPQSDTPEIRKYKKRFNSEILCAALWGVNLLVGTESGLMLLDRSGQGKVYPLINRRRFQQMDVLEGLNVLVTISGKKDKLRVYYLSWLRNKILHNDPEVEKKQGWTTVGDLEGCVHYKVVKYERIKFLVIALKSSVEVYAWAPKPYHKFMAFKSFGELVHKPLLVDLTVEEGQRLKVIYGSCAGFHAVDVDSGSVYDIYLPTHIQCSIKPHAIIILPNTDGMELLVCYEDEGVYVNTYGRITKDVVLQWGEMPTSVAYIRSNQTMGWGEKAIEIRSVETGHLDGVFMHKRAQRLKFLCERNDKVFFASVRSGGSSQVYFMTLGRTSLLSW

[11] = target: Serine/threonine-protein kinase SIK1 (Homo sapiens) (UniProt P57059); experiment: Inhibition of human recombinant SIK at 40 nM in presence of ATP by radiometric assay relative to control
Serine/threonine-protein kinase SIK1 (Homo sapiens), sequence (P57059 whole entry): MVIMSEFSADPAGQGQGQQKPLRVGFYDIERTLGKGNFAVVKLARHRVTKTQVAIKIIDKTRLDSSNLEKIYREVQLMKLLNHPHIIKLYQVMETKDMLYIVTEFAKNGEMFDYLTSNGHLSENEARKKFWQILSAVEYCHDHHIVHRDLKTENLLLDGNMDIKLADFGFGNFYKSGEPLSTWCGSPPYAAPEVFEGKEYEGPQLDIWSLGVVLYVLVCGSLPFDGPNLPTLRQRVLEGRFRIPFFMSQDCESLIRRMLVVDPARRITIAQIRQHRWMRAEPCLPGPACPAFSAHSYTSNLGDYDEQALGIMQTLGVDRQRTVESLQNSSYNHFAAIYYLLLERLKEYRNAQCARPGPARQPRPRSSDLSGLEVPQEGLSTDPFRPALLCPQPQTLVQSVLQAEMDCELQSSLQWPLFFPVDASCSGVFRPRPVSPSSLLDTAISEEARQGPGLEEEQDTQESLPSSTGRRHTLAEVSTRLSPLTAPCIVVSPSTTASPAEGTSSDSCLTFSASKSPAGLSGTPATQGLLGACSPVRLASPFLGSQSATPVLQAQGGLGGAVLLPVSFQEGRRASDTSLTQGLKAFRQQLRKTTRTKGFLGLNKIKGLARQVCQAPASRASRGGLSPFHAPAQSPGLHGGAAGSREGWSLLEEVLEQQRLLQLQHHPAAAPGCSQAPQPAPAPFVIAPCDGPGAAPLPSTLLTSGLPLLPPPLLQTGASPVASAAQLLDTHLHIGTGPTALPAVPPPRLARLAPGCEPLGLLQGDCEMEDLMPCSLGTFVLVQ

Tyrosine-protein kinase Yes (Homo sapiens), sequence (P07947 2-543 limits assumed): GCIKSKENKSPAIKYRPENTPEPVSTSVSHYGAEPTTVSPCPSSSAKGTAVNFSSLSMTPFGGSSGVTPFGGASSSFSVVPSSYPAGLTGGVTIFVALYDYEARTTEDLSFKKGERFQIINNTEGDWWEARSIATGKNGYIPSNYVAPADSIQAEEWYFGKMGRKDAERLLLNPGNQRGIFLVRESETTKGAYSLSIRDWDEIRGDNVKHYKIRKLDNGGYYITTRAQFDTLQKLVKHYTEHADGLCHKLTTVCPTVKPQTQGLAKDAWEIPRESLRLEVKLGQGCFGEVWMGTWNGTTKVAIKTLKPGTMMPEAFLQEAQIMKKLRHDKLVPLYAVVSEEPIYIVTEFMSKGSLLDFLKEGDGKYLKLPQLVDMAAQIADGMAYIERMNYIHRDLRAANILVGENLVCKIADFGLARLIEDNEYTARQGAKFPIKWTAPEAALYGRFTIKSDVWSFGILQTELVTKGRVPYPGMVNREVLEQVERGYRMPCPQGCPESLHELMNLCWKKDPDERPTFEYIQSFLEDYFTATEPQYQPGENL

Q: CNC(=O)c1ccccc1Oc1nc(Nc2cc(OC)c(OC)c(OC)c2)ncc1Br was tested. Which fold change (FC) [1] did it give?
A: 0.89

Q: What about the fold change (FC) [2] of the same molecule?
A: 0

Q: What about the inhibition [3] of the same molecule?
A: 57%

Q: CC(C)[C@H](NC(=O)c1cc(-c2cnn3cc(-c4ccc(OCCN5CCCCC5)cc4)cnc23)cs1)C(F)(F)F was tested. Which fold change (FC) [4] did it give?
A: 0.16

Q: And the inhibition [5]?
A: 23%

Q: And the inhibition [6]?
A: 11%

Q: What about the fold change (FC) [7] of the same molecule?
A: 0.13

Q: What about the fold change (FC) [8] of the same molecule?
A: 0

Q: Which fold change (FC) [9] does the source give for O=C(N[C@@H](C1CC1)C(F)(F)F)c1cc(-c2cnn3cc(-c4ccc(F)cc4)cnc23)cs1 here?
A: 0.07

Q: And the inhibition [10]?
A: 0%

Q: And the inhibition [11]?
A: 20%
